Measured values reported in ChEMBL document CHEMBL1140543, “Biphenyls as potent vitronectin receptor antagonists. Part 3: Squaric acid amides” (Bioorg Med Chem Lett, 2007).
One block for each compound: values may come before it.

How the values were obtained:
Integrin alpha-V/beta-3 [1] = target: T1, Integrin alpha-V/beta-3 (Homo sapiens, UniProt P05106+P06756); assay: Binding affinity to integrin alpha-v-beta-3 receptor; type: protein-complex assay
Target sequence in this assay (P05106 27-788 limits assumed): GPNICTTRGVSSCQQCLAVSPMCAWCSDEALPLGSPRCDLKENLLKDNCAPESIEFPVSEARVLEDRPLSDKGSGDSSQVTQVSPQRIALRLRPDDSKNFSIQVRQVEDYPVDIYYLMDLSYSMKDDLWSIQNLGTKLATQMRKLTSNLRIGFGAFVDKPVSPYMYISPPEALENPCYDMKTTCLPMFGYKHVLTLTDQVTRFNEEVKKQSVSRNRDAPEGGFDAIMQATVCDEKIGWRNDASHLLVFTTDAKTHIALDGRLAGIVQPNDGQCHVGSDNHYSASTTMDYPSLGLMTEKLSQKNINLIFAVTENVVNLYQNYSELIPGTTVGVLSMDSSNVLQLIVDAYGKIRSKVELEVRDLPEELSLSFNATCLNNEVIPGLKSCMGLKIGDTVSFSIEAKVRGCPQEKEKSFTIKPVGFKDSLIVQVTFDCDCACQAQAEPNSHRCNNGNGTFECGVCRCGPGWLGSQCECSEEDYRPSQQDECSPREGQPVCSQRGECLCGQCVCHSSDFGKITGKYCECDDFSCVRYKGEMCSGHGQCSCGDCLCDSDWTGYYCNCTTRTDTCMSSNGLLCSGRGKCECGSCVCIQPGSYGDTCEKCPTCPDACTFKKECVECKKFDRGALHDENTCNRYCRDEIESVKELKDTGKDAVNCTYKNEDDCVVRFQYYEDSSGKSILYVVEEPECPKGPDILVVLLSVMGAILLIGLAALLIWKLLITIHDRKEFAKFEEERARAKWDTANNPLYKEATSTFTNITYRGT
Target sequence in this assay (P06756 31-889 limits assumed): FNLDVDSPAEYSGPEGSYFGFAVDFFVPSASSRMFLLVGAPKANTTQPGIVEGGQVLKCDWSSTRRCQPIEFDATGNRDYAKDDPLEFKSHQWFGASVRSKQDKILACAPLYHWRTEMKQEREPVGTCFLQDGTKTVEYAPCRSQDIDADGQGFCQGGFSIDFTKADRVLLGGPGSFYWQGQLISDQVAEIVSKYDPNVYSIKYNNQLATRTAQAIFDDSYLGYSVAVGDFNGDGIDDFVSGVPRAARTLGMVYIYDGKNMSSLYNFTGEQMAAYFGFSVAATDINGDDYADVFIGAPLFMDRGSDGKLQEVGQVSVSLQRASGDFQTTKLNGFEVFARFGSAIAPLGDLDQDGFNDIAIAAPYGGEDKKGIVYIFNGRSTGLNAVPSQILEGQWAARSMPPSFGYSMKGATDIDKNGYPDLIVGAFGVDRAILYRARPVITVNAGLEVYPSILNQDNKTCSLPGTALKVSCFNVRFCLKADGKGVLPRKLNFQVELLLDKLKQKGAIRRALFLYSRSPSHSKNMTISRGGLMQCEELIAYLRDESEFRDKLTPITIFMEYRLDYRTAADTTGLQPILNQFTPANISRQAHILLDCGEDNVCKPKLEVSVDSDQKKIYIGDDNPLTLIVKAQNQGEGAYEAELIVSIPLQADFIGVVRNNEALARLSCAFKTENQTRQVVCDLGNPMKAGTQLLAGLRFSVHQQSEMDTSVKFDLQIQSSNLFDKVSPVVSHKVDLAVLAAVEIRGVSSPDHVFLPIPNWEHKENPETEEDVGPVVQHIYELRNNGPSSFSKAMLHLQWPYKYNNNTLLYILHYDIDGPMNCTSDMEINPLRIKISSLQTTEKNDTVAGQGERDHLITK
Target sequence in this assay (P06756 891-1048 limits assumed): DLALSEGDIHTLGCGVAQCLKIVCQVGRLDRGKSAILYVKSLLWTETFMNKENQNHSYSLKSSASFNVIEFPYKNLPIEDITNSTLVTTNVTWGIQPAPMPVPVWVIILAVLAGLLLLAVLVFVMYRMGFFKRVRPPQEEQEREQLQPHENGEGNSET

Albumin = Albumin (Homo sapiens, UniProt P02768); assay: Binding affinity to human serum albumin by equilibrium dialysis
Albumin, sequence (P02768 whole entry): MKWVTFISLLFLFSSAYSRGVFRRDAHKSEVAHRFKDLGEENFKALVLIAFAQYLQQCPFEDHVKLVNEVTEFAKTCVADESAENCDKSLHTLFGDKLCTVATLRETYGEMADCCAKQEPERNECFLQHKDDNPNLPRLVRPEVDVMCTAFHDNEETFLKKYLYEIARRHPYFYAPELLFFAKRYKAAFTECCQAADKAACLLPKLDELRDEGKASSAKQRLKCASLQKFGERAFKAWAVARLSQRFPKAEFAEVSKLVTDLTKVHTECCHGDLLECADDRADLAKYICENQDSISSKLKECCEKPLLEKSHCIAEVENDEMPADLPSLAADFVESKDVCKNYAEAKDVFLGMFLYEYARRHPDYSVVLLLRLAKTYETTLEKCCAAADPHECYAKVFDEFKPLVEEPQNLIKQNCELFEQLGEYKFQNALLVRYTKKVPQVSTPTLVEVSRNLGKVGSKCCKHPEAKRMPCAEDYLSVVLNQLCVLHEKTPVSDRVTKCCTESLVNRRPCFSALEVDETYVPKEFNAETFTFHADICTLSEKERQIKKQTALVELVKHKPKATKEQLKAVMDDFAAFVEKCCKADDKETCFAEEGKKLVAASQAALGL

Integrin alpha-V/beta-3 [2] = target: T1, Integrin alpha-V/beta-3; assay: Antagonist activity at human integrin alpha-v-beta-3 receptor expressed in HEK293 cells; type: functional, cell-based
How it was run: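 HEK 293 cells transfected with human αvβ3 were used. Inhibition of the adhesion of purified human vitronectin to these cells gave the cellular αvβ3 affinity.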

[3] = target: Integrin alpha-IIb/beta-3 (Homo sapiens, UniProt P05106+P08514); assay: Binding affinity to GP2b3a receptor; type: protein-complex assay
Integrin alpha-IIb/beta-3, sequence (P05106 27-788 limits assumed): as the sequence (P05106 27-788 limits assumed) above
Integrin alpha-IIb/beta-3, sequence (P08514 32-887 limits assumed): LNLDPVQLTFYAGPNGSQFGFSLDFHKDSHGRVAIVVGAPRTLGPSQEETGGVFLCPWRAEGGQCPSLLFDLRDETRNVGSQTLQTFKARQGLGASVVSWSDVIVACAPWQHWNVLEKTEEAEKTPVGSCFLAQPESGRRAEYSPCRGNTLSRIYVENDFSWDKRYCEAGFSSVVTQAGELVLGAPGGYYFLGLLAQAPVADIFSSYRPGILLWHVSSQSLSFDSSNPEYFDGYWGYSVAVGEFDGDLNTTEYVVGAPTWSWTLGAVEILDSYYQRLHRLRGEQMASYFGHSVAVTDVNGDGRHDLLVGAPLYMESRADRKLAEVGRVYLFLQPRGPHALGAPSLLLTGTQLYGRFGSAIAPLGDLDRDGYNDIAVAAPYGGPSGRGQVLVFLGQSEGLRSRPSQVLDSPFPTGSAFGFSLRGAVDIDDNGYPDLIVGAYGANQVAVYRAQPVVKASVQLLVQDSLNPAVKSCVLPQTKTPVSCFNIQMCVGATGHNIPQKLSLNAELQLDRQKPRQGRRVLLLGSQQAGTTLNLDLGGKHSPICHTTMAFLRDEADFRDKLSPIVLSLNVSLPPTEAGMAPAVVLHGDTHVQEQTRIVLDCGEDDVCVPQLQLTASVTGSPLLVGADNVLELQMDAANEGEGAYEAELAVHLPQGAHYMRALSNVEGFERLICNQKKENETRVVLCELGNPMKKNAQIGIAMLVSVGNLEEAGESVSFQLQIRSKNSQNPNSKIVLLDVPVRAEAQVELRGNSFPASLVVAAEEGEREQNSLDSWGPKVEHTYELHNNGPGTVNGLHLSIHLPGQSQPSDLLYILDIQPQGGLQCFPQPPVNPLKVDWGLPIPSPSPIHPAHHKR
Integrin alpha-IIb/beta-3, sequence (P08514 891-1039 limits assumed): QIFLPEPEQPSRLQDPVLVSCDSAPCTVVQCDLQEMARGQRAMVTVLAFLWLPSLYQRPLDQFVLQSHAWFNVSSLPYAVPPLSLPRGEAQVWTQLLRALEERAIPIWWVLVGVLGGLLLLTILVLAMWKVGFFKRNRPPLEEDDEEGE

Liver microsomes = assay: Clearance in rat liver microsomes; type: ADME, Microsome
[4] = Inhibition of smooth muscle cell migration; type: functional, Homo sapiens

SMILES: Cc1cc(C)c(S(=O)(=O)N[C@@H](Cc2ccc(-c3cccc(NC(=O)c4ccccn4)c3)cc2)C(=O)O)c(C)c1
Ki (Integrin alpha-V/beta-3 [1]): > 2000 nM

SMILES: Cc1cc(C)c(S(=O)(=O)N[C@@H](Cc2ccc(-c3cccc(NC(=O)c4cccnc4)c3)cc2)C(=O)O)c(C)c1
Ki (Integrin alpha-V/beta-3 [1]): 400 nM

SMILES: Cc1cc(C)c(S(=O)(=O)N[C@@H](Cc2ccc(-c3cccc(NC(=O)c4ccco4)c3)cc2)C(=O)O)c(C)c1
Ki (Integrin alpha-V/beta-3 [1]): 650 nM

SMILES: Cc1cc(C)c(S(=O)(=O)N[C@@H](Cc2ccc(-c3cccc(NC(=O)c4ccc[nH]4)c3)cc2)C(=O)O)c(C)c1
Ki (Integrin alpha-V/beta-3 [1]): 33 nM

SMILES: Cc1cc(C)c(S(=O)(=O)N[C@@H](Cc2ccc(-c3cccc(Nc4c(NCc5ccccc5)c(=O)c4=O)c3)cc2)C(=O)O)c(C)c1
Ki (Integrin alpha-V/beta-3 [1]): 25 nM

SMILES: Cc1cc(C)c(S(=O)(=O)N[C@@H](Cc2ccc(-c3cccc(NC(=O)NC4CC4)c3)cc2)C(=O)O)c(C)c1
Kd (Albumin): 740 nM
Activity (Integrin alpha-V/beta-3 [2]): 85 nM
Ki [3]: 128 nM
Activity [4]: 390 nM

SMILES: Cc1cc(C)c(S(=O)(=O)N[C@@H](Cc2ccc(-c3cccc(NC(=O)c4ccncc4)c3)cc2)C(=O)O)c(C)c1
Ki (Integrin alpha-V/beta-3 [1]): 700 nM

Second part, led by results:

Ki (Integrin alpha-V/beta-3 [1]): 10 nM
SMILES: CS(=O)(=O)N[C@@H](Cc1ccc(-c2cccc(Nc3c(NC4CC4)c(=O)c3=O)c2)cc1)C(=O)O

Ki (Integrin alpha-V/beta-3 [1]): 1 nM
SMILES: Cc1cc(C)c(S(=O)(=O)N[C@@H](Cc2ccc(-c3cccc(NC(=O)c4ncc[nH]4)c3)cc2)C(=O)O)c(C)c1

Ki (Integrin alpha-V/beta-3 [1]): 1.3 nM
SMILES: Cc1cc(C)c(S(=O)(=O)N[C@@H](Cc2ccc(-c3cccc(NC4=NCCN4)c3)cc2)C(=O)O)c(C)c1

Ki (Integrin alpha-V/beta-3 [1]): 18 nM
SMILES: Cc1cc(C)c(S(=O)(=O)N[C@@H](Cc2ccc(-c3cccc(Nc4n[s+]([O-])nc4NC4CC4)c3)cc2)C(=O)O)c(C)c1 (some centres not stated)

Ki (Integrin alpha-V/beta-3 [1]): 0.1 nM
SMILES: CC1(C)C2CC[C@]1(S(=O)(=O)N[C@@H](Cc1ccc(-c3cccc(Nc4c(NC5CC5)c(=O)c4=O)c3)cc1)C(=O)O)C(=O)C2

Ki (Integrin alpha-V/beta-3 [1]): 11 nM
SMILES: Cc1cc(C)c(S(=O)(=O)N[C@@H](Cc2ccc(-c3cccc(Nc4c(NCc5ccccn5)c(=O)c4=O)c3)cc2)C(=O)O)c(C)c1

Kd (Albumin): 420 nM
Activity (Integrin alpha-V/beta-3 [2]): 13 nM
Ki (Integrin alpha-V/beta-3 [1]): 0.5 nM
Ki [3]: 47 nM
CL (Liver microsomes): 65 mL/min/kg
SMILES: Cc1cc(C)c(S(=O)(=O)N[C@@H](Cc2ccc(-c3cccc(Nc4c(NC5CC5)c(=O)c4=O)c3)cc2)C(=O)O)c(C)c1
Activity [4]: 10 nM
